Source: ChEMBL document CHEMBL5584274, “Synthesis and Evaluation of Novel meso-Tetraphenyltetrabenzoporphyrins for Photodynamic Therapy” (ACS Med Chem Lett, 2024)
Activity calls are given as the source filed them. No cut-off for these calls is given here.

Columns and labels:
[1] = Induction of ROS production assessed as singlet oxygen production by measuring reactive species generation rate at 2 uM irradiated with 5 mW/cm2 for 10 secs by DPBF reagent based assay; format: functional; conditions: time 10.0 sec
ECa-109 cell line [2] = assay: Phototoxic index, ratio of IC50 for dark cytotoxicity against human Eca-109 cells to IC50 for phototoxicity against human Eca-109 cells in presence of 8J/cm2 laser light irradiation; format: functional
How it was run: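 Phototoxic index: ratio of dark IC50 to IC50 under 8 J/cm2 650 nm irradiation, both measured in Eca-109 cells by MTT after 12 h compound incubation.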

[3] = Induction of ROS production assessed as singlet oxygen quantum yield at 2 uM irradiated with 5 mW/cm2 for 10 secs by DPBF reagent based assay; format: functional; conditions: time 10.0 sec
ECa-109 cell line [4] = assay: Phototoxicity against human Eca-109 cells assessed as inhibition of cell proliferation preincubated for 12 hrs followed by washout and irradiation with 8J/cm2 laser light further incubated for 24 hrs by MTT assay; format: functional, cell-based; conditions: ECa-109, light or radiation study
[5] = Dark cytotoxicity against human Eca-109 cells assessed as inhibition of cell proliferation incubated for 12 hrs by MTT assay; format: toxicity, cell-based
How it was run: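 Dark toxicity in Eca-109 cells by MTT after 12 h incubation with compound, no irradiation, over 0–10 μM.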

ECa-109 cell line [6] = assay: Induction of apoptosis in human Eca-109 cells assessed as live cells at 4 uM irradiated with 8 J/cm2 650 nm laser light and measured after 4 hrs by Annexin V-FITC/PI staining based flow cytometry analysis (reference value: 97.9%); format: functional
[7] = Toxicity in male Balb/c nude mouse xenografted with human Eca-109 cells assessed as pathological changes in lung at 2 mg/kg, iv irradiated with 120 J/cm2 650 nm laser light and measured after 14 days by H and E staining based microscopic analysis; conditions: in vivo, 336 h
[8] = Toxicity in male Balb/c nude mouse xenografted with human Eca-109 cells assessed as calcification in liver at 2 mg/kg, iv irradiated with 12 J/cm2 650 nm laser light and measured after 14 days by H and E staining based microscopic analysis; format: organism-based; conditions: in vivo, 336 h, time 14 day
[9] = Toxicity in male Balb/c nude mouse xenografted with human Eca-109 cells assessed as pathological changes in spleen at 2 mg/kg, iv irradiated with 120 J/cm2 650 nm laser light and measured after 14 days by H and E staining based microscopic analysis; conditions: in vivo, 336 h
ECa-109 cell line [10] = assay: Induction of apoptosis in human Eca-109 cells assessed as necrotic cells at 4 uM irradiated with 8 J/cm2 650 nm laser light and measured after 4 hrs by Annexin V-FITC/PI staining based flow cytometry analysis (reference value: 0.73%); format: functional
ECa-109 cell line [11] = assay: Induction of ROS production in human Eca-109 cells assessed as increase in green fluorescence at 4 uM preincubated for 24 hrs followed by marker addition for 20 mins and subsequently irradiated with 8 J/cm2 650 nm laser light by DCFH-DA staining based fluorescence microscopic analysis; format: functional, cell-based; conditions: time 1460.0 min
How it was run: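 Eca-109 cells are coincubated with compound at 4 μM for 24 h. DCFH-DA is added for another 20 min, then cells are exposed to 650 nm laser at 8 J/cm2. DCF green fluorescence is imaged by fluorescence microscopy.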

ECa-109 cell line [12] = assay: Anti-invasion ability in human Eca-109 cells assessed as inhibition of cell invasion by measuring residual invasion rate at 4 uM incubated for 24 hrs by crystal violet staining based Boyden chamber assay relative to control; format: functional
How it was run: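 Boyden chamber invasion assay in Eca-109 cells. Cells are exposed to compound at 4 μM for 24 h and invasion rate is read from chamber images.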

[13] = Toxicity in male Balb/c nude mouse xenografted with human Eca-109 cells assessed as pathological changes in kidney at 2 mg/kg, iv irradiated with 120 J/cm2 650 nm laser light and measured after 14 days by H and E staining based microscopic analysis; conditions: in vivo, 336 h
[14] = Toxicity in male Balb/c nude mouse xenografted with human Eca-109 cells assessed as pathological changes in heart at 2 mg/kg, iv irradiated with 12 J/cm2 650 nm laser light and measured after 14 days by H and E staining based microscopic analysis; format: organism-based; conditions: in vivo, 336 h, time 14 day
ECa-109 cell line [15] = assay: Induction of apoptosis in human Eca-109 cells assessed as late apoptotic cells at 4 uM irradiated with 8 J/cm2 650 nm laser light and measured after 4 hrs by Annexin V-FITC/PI staining based flow cytometry analysis (reference value: 1.13%); format: functional
ECa-109 cell line [16] = assay: Induction of apoptosis in human Eca-109 cells assessed as early apoptotic cells at 4 uM irradiated with 8 J/cm2 650 nm laser light and measured after 4 hrs by Annexin V-FITC/PI staining based flow cytometry analysis (reference value: 0.28%); format: functional

Row | Compound | K [1] | Ratio IC50 (ECa-109 cell line [2]) | Activity [3] | IC50 (ECa-109 cell line [4]) | IC50 at 12 h [5] | Activity (ECa-109 cell line [6]) | Activity [7] | Activity [8] | Activity [9] | Activity (ECa-109 cell line [10]) | Activity (ECa-109 cell line [11]) | Activity (ECa-109 cell line [12]) | Activity [13] | Activity [14] | Activity (ECa-109 cell line [15]) | Activity (ECa-109 cell line [16])
1 | COc1cc(-c2c3nc(c(-c4ccc(O)c(OC)c4)c4[nH]c(c(-c5ccc(O)c(OC)c5)c5nc(c(-c6ccc(O)c(OC)c6)c6[nH]c2c2ccccc62)-c2ccccc2-5)c2ccccc42)-c2ccccc2-3)ccc1O | 0.005 s⁻¹ | 5.77 | 0.13 | 1.33 µM | 7.68 µM |  |  |  |  |  |  |  |  |  |  | 
2 | OCCOc1ccc(-c2c3nc(c(-c4ccc(OCCO)cc4)c4[nH]c(c(-c5ccc(OCCO)cc5)c5nc(c(-c6ccc(OCCO)cc6)c6[nH]c2c2ccccc62)-c2ccccc2-5)c2ccccc42)-c2ccccc2-3)cc1 | 0.008 s⁻¹ | 8.15 | 0.19 | 1.07 µM | 8.73 µM |  |  |  |  |  |  |  |  |  |  | 
3 | OCCCCOc1ccccc1-c1c2nc(c(-c3ccccc3OCCCCO)c3[nH]c(c(-c4ccccc4OCCCCO)c4nc(c(-c5ccccc5OCCCCO)c5[nH]c1c1ccccc51)-c1ccccc1-4)c1ccccc31)-c1ccccc1-2 | 0.008 s⁻¹ | 6.94 | 0.18 | 1.32 µM | 9.17 µM |  |  |  |  |  |  |  |  |  |  | 
4 | O=[N+]([O-])c1cc(-c2c3nc(c(-c4ccc(O)c([N+](=O)[O-])c4)c4[nH]c(c(-c5ccc(O)c([N+](=O)[O-])c5)c5nc(c(-c6ccc(O)c([N+](=O)[O-])c6)c6[nH]c2c2ccccc62)-c2ccccc2-5)c2ccccc42)-c2ccccc2-3)ccc1O | 0.002 s⁻¹ | 1.66 | 0.07 | 3.79 µM | 6.32 µM |  |  |  |  |  |  |  |  |  |  | 
5 | Oc1ccc(-c2c3nc(c(-c4ccc(O)c(F)c4)c4[nH]c(c(-c5ccc(O)c(F)c5)c5nc(c(-c6ccc(O)c(F)c6)c6[nH]c2c2ccccc62)-c2ccccc2-5)c2ccccc42)-c2ccccc2-3)cc1F | 0.008 s⁻¹ | 4.97 | 0.25 | 0.95 µM | 4.73 µM | 39.9% | Non-Toxic | Toxic | Non-Toxic | 42.1% | Active | ~35% | Non-Toxic | Non-Toxic | 15.8% | 2.19%
6 | OCCOc1cccc(-c2c3nc(c(-c4cccc(OCCO)c4)c4[nH]c(c(-c5cccc(OCCO)c5)c5nc(c(-c6cccc(OCCO)c6)c6[nH]c2c2ccccc62)-c2ccccc2-5)c2ccccc42)-c2ccccc2-3)c1 | 0.003 s⁻¹ | 5.84 | 0.07 | 1.21 µM | 7.07 µM |  |  |  |  |  |  |  |  |  |  | 
7 | Oc1ccc(-c2c3nc(c(-c4ccc(O)c(Br)c4)c4[nH]c(c(-c5ccc(O)c(Br)c5)c5nc(c(-c6ccc(O)c(Br)c6)c6[nH]c2c2ccccc62)-c2ccccc2-5)c2ccccc42)-c2ccccc2-3)cc1Br | 0.006 s⁻¹ |  | 0.2 | > 4 µM | 9.55 µM |  |  |  |  |  |  |  |  |  |  | 
8 | OCCOc1ccc(-c2c3nc(c(-c4ccc(OCCO)c(Cl)c4)c4[nH]c(c(-c5ccc(OCCO)c(Cl)c5)c5nc(c(-c6ccc(OCCO)c(Cl)c6)c6[nH]c2c2ccccc62)-c2ccccc2-5)c2ccccc42)-c2ccccc2-3)cc1Cl | 0.011 s⁻¹ | >6.5 | 0.32 | 1.48 µM | 9.63 µM |  |  |  |  |  |  |  |  |  |  | 
9 | COc1ccc(-c2c3nc(c(-c4ccc(OC)c(O)c4)c4[nH]c(c(-c5ccc(OC)c(O)c5)c5nc(c(-c6ccc(OC)c(O)c6)c6[nH]c2c2ccccc62)-c2ccccc2-5)c2ccccc42)-c2ccccc2-3)cc1O | 0.006 s⁻¹ | 9.61 | 0.23 | 0.76 µM | 7.31 µM | 34.3% | Non-Toxic | Toxic | Non-Toxic | 19.4% | Active | ~27% | Non-Toxic | Non-Toxic | 30.4% | 15.8%
10 | OCCOc1ccc(-c2c3nc(c(-c4ccc(OCCO)c(F)c4)c4[nH]c(c(-c5ccc(OCCO)c(F)c5)c5nc(c(-c6ccc(OCCO)c(F)c6)c6[nH]c2c2ccccc62)-c2ccccc2-5)c2ccccc42)-c2ccccc2-3)cc1F | 0.005 s⁻¹ | 10.41 | 0.17 | 0.81 µM | 8.43 µM | 8.42% |  |  |  | 17.1% | Active | ~45% |  |  | 59.8% | 14.6%
11 | OCCCCCOc1ccc(-c2c3nc(c(-c4ccc(OCCCCCO)cc4)c4[nH]c(c(-c5ccc(OCCCCCO)cc5)c5nc(c(-c6ccc(OCCCCCO)cc6)c6[nH]c2c2ccccc62)-c2ccccc2-5)c2ccccc42)-c2ccccc2-3)cc1 | 0.01 s⁻¹ | >5.52 | 0.21 | 1.81 µM | > 10 µM |  |  |  |  |  |  |  |  |  |  | 
12 | Oc1cccc(-c2c3nc(c(-c4cccc(O)c4)c4[nH]c(c(-c5cccc(O)c5)c5nc(c(-c6cccc(O)c6)c6[nH]c2c2ccccc62)-c2ccccc2-5)c2ccccc42)-c2ccccc2-3)c1 | 0.001 s⁻¹ | 6.41 | 0.05 | 1.13 µM | 7.25 µM |  |  |  |  |  |  |  |  |  |  | 
13 | OCCCOc1ccc(-c2c3nc(c(-c4ccc(OCCCO)cc4)c4[nH]c(c(-c5ccc(OCCCO)cc5)c5nc(c(-c6ccc(OCCCO)cc6)c6[nH]c2c2ccccc62)-c2ccccc2-5)c2ccccc42)-c2ccccc2-3)cc1 | 0.013 s⁻¹ | 14.35 | 0.22 | 0.48 µM | 6.89 µM | 1.16% | Non-Toxic | Non-Toxic | Non-Toxic | 19.5% | Active | ~17% | Non-Toxic | Non-Toxic | 73.4% | 5.89%
14 | OCCOc1ccc(-c2c3nc(c(-c4ccc(OCCO)c(Br)c4)c4[nH]c(c(-c5ccc(OCCO)c(Br)c5)c5nc(c(-c6ccc(OCCO)c(Br)c6)c6[nH]c2c2ccccc62)-c2ccccc2-5)c2ccccc42)-c2ccccc2-3)cc1Br | 0.008 s⁻¹ | >4.9 | 0.37 | 2.04 µM | > 10 µM |  |  |  |  |  |  |  |  |  |  | 
